A selection: hits, their analogues and other compounds. The true share with any hit is near 3.7%.
KCNQ1 pot – human KCNQ1 channel potentiation or activation | CHO-K1 KCNQ1, thallium flux FluxOR fluorescence; hits give high values | actives 0.35% (n = 310,000) | P51787 | B-score at 10 µM;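 active = fluorescence ratio B-score, a plate-corrected score, at least three library SD, with initial intensity B-score within 5 SD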
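System: Stable KCNQ1 CHO-K1 line | Incubation: 90 min dye loading and 20 min compound exposure, both at room temperature | Measure: Ratio B score | Medium: Assay buffer for compound exposure, DMSO matched across wells | Compound dosing: Single-concentration screen | Probe or stimulus: K+/Tl+ depolarizing stimulus | Measured by: Kinetic FluxOR fluorescence, 10 s baseline plus 110 s post-stimulus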
KCNK9 inh – human KCNK9 channel inhibition | HEK293 KCNK9, FluxOR thallium flux fluorescence; hits give low values | AID 488922 | B-score at 10 µM | Q9NPC2 | actives 1.2% (n = 310,000);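 active = ratio B-score over 3 SD below the library mean, with starting fluorescence within 5 SD of its mean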;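 note: negative B-score means less thallium flux so channel inhibition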
KCNK3 block – human KCNK3 channel inhibition, primary screen | B-score at 10 µM | O14649 | CHO-KCNK3 thallium flux, FluxOR fluorescence; hits give low values | AID 602410 | actives 0.84% (n = 340,000);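 active = B-score under library mean minus 4 SD, starting fluorescence ratio at most library mean plus 5 SD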;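 note: more negative B-score means stronger inhibition of thallium flux through KCNK3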
hERG protect – hERG (human) protection from proarrhythmic block; Q12809; CHO-hERG, FluxOR thallium flux, dofetilide IC70 present; activation (rescue from dofetilide block), less the hit threshold, % at 10 µM; actives 0.51% (n = 310,000); AID 1511;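 active = activation above the mean of controls blocked by dofetilide plus 5 SD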;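 note: thallium influx through hERG after potassium depolarization seen as dye fluorescence rise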
KCNQ1 inh – human KCNQ1 channel inhibition | P51787 | CHO-K1 KCNQ1, FluxOR thallium flux fluorescence; hits give high values | B-score at 10 µM | actives 1.3% (n = 310,000) | AID 2642;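 active = compounds whose thallium flux B-score, printed positive for inhibition, exceeds three library SD while starting fluorescence stays within three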;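 note: channel opened by potassium depolarization with thallium stimulus after 20 min compound exposure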
Kir21 inh – blocks the mouse Kir2.1 inward-rectifier potassium channel. actives 0.85% (n = 310,000). HEK293-Kir2.1, FluxOR thallium flux fluorescence; hits give low values. B-score at 10 µM;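 active = fluorescence ratio B-score at or below minus 3 SD of library scores, with starting-brightness B-score within 2 SD, cut at about -4.2 in these data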;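 note: channel flux triggered by added potassium and thallium sulfate stimulus; B-score of peak minus minimum fluorescence over baseline after thallium stimulus; more negative B-score means stronger Kir2.1 block with less thallium influx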
Target sequence (P35561 whole entry, looked up): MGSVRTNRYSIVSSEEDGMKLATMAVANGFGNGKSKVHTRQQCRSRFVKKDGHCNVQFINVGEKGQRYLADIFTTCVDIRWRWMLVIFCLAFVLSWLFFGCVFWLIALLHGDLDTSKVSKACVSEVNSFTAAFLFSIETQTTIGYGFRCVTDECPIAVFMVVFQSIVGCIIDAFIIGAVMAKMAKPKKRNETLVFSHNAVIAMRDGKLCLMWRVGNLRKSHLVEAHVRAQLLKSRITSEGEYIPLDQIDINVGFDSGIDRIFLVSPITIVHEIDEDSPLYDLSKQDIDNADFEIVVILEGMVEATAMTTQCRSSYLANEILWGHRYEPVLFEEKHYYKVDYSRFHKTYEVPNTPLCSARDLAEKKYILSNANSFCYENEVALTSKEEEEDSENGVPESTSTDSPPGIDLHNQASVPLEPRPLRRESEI
Each line names hits and unclear results; the compound was inactive in the other large screens.

Cc1ccc(C(=O)c2cc([N+](=O)[O-])ccc2N2CCCCC2)cc1	KCNK9 inh -7.4
COc1ccccc1C(=O)NC(=S)NNC(=O)c1sc2ccccc2c1Cl	KCNQ1 pot 46, hERG protect 86
CC12CCC(C(=O)N(CSC(=S)N/N=C\c3ccccc3Cl)C1=O)C2(C)C (stereo unspecified)	KCNQ1 pot 35
OCCNCc1cc(Br)ccc1OCc1ccc(Cl)cc1	Kir21 inh -4.95
O=C(NCc1ccccc1C(F)(F)F)C1CC(c2cc(C(F)(F)F)cc(C(F)(F)F)c2)=NO1 (stereo unspecified)	KCNQ1 inh 6
COc1ccc(-n2nc(C(=O)O)cc2-c2ccccc2)cc1	none
COc1cccc(CN(C)C(=S)Nc2ccc(C)c(C)c2)c1	hERG protect 4.7
CCNC(=O)NC(=O)CN(C)c1ccccc1	none
Cc1nc(NN)nc(NCc2ccccc2)n1	hERG protect 7.1
COc1cccc(C(=O)N/N=C/C(Br)=C/c2ccccc2)c1	KCNK9 inh -8.06
CNC(=S)Nc1sc2c(c1C(=O)OC)CCC2	KCNQ1 pot 16, hERG protect 11.0
CCOc1ncccc1C(=O)OCC(=O)NCCc1ccc(S(N)(=O)=O)cc1	none (no result: KCNQ1 pot, KCNK9 inh, hERG protect, KCNQ1 inh, Kir21 inh)
Cc1ccc(C(C)C)cc1OCC(=O)N1CCN(C(=O)c2ccco2)CC1	none
CCOc1cc(CNCc2ccccc2)ccc1OCC(=O)NC1CCCCC1	Kir21 inh -4.4
COc1ccccc1C(CCNCc1ccccc1)c1ccc(OC(C)C)cc1 (stereo unspecified)	Kir21 inh -6.26
CSCCC(=O)NC1CCCN(CCc2ccccc2)C1 (stereo unspecified)	none
Cc1ccc(C(=O)CC(=O)c2cccc(F)c2)c(O)c1	KCNQ1 pot 16, hERG protect 10.5
O=C(NC1CCCc2ccccc21)C(Cc1ccccc1)NS(=O)(=O)c1cccs1 (stereo unspecified)	none
CCCOc1ccc(-c2nc(OC)c3ccccc3n2)cc1	KCNK9 inh -6.64
CCc1nnc(NS(=O)(=O)c2ccc(NC(=O)OC)cc2)s1	none
COc1ccc(Br)cc1C(=O)NC(=S)Nc1c(C)n(C)n(-c2ccccc2)c1=O	hERG protect 4.8
N#Cc1c(NC(=O)CSc2ccccn2)oc(-c2ccccc2)c1-c1ccccc1	KCNQ1 inh 7
COc1cc(/C=C2\SC(=S)N(Nc3ccccc3)C2=O)ccc1O	none
OCCC1CN(Cc2ccccc2OC2CCCC2)CCN1Cc1ccsc1 (stereo unspecified)	Kir21 inh -4.5
Cc1noc(C)c1COC(=O)c1ccccc1NC(=O)Cc1ccccc1	none
COc1ccccc1Nc1nc(NCC2CCCO2)c2ccccc2n1 (stereo unspecified)	Kir21 inh -12
CCCCn1c(-c2ccccc2)cnc1SCC(=O)NCCc1ccc(OC)c(OC)c1	Kir21 inh -6.3
COC(=O)C1=NN(C(=O)c2ccc(Cl)cc2)C(O)(c2ccccc2)C1 (stereo unspecified)	KCNQ1 pot 39, hERG protect 38.5
c1ccc(C(c2ccccc2)N2CCN(c3ccc4ccccc4n3)CC2)cc1	KCNK9 inh -7.76
COc1ccc(CNCCC(c2ccc(OC(C)C)cc2)c2ccccc2OC)cc1OC (stereo unspecified)	none
O=C(O/N=C1\CCS(=O)(=O)c2sccc21)C1CC1	hERG protect 5.0
COc1ccc(C(=O)Nn2c(SCC(=O)c3ccc(Cl)cc3)nc3ccccc3c2=O)cc1	KCNK9 inh -7.05
O=C(Nc1cc(Oc2ccc(Cl)cc2)cc([N+](=O)[O-])c1)c1ccco1	KCNK9 inh -7
NC(=O)C1CCN(C(=O)C2CCN(C(=O)Nc3ccccc3)CC2)CC1	none (no result: KCNQ1 pot, KCNK9 inh, hERG protect, KCNQ1 inh, Kir21 inh)
COc1ccc(C=NNC(=O)c2ccccc2OCc2ccc(F)cc2)c(OC)c1	KCNK3 block -9.9 (no result: KCNQ1 pot, KCNK9 inh, hERG protect, KCNQ1 inh, Kir21 inh)
CC1CCCN(c2ccc([N+](=O)[O-])cc2C(=O)c2ccccc2)C1 (stereo unspecified)	KCNQ1 inh 6
CC1Cc2ccccc2N1C(=O)COC(=O)/C=C/c1ccc(F)cc1 (stereo unspecified)	none (no result: KCNQ1 pot, KCNK9 inh, hERG protect, KCNQ1 inh, Kir21 inh)
Fc1cccc(Cl)c1CSc1nnc(CNc2ccccc2)o1	none
Cc1ccc(CN(C)c2nc(-c3cccnc3)nc3ccccc23)o1	none
CC(C(=O)N1CCc2ccccc21)N1CCN(S(=O)(=O)c2cccc(C(F)(F)F)c2)CC1 (stereo unspecified)	none (no result: KCNQ1 pot, KCNK9 inh, hERG protect, KCNQ1 inh, Kir21 inh)
Cc1ccc(S(=O)(=O)N2CCOCC2)cc1N/N=C(\C#N)c1nc2ccccc2[nH]1	KCNQ1 inh 6
CCCc1nc(SCC(=O)N2CCc3ccccc3C2)c2ccccc2n1	Kir21 inh -5.6
COc1cc(OC)cc(C(C)=O)c1	hERG protect 5.7
COc1ccc(-c2ccc(/C=N/N3C(=O)C4C5C=CC(C6CC56)C4C3=O)o2)c([N+](=O)[O-])c1 (stereo unspecified)	none
CCOC(=O)C1CCN(C(=O)C(=O)Nc2ccc3nc4n(c(=O)c3c2)CCCCC4)CC1	none
O=C(Nc1cccc(Cl)c1)Nc1nc(-c2ccc(Cl)cc2)cs1	KCNQ1 inh 8
CCn1c(SCC(=O)Nc2ccc(N3CCOCC3)cc2)nnc1C1CC1	none (no result: KCNQ1 pot, KCNK9 inh, hERG protect, KCNQ1 inh, Kir21 inh)
CC(OC(=O)c1cc(Br)ccc1O)C(=O)Nc1ccc(S(=O)(=O)N2CCCC2)cc1 (stereo unspecified)	none
COc1ccc(-c2cc(CNS(=O)(=O)c3ccc(F)cc3)on2)cc1	none
CSc1nc2c(c(=O)[nH]1)C(c1ccc(Br)cc1)CC(=O)N2 (stereo unspecified)	hERG protect 11
CCCCn1c(N)c(N(C(=O)CSc2nncn2-c2ccccc2C)C2CCCC2)c(=O)[nH]c1=O	none (no result: KCNQ1 pot, KCNK9 inh, hERG protect, KCNQ1 inh, Kir21 inh)
CN(CC(=O)Nc1ccccc1Br)C(=O)CCCSc1nc2ccccc2[nH]1	none
CC(C)OC(=O)CSc1nc(C(C)C)nc2ccccc12	none
CCCCCNC(=O)c1ccc2c(=O)[nH]c3c(C(=O)NCC4CCCO4)sc(=S)n3c2c1 (stereo unspecified)	none
Cc1cccc(CN2CCN(c3ncccn3)CC2)c1	none
CC1OC(c2ccccc2)OC2COC(c3ccccc3)OC12 (stereo unspecified)	none (no result: KCNQ1 pot, KCNK9 inh, hERG protect, KCNQ1 inh, Kir21 inh)
CCOc1ccc(NC(=O)CSc2nnc(C3CC3)n2C)cc1	none
Fc1ccccc1CSc1nncn1NC/C=C/c1ccccc1	none
COc1ccc(-c2noc(CCCC(=O)N3CCN(c4cc(C)ccc4C)CC3)n2)cc1	KCNK3 block -8.8 (no result: KCNQ1 pot, KCNK9 inh, hERG protect, KCNQ1 inh, Kir21 inh)
Cn1nc([N+](=O)[O-])c(C(C#N)c2nc3ccccc3n2C)c(Cl)c1=O (stereo unspecified)	KCNQ1 inh 6
Nc1ccc(Oc2ccc3nc(-c4ccccc4)c(-c4ccccc4)nc3c2)cc1	none
CCOC(=O)c1cc(C#N)c(Oc2cccc(C(F)(F)F)c2)nc1-c1ccccc1	KCNQ1 inh 6
COc1cc(NC(=O)c2ccccc2OCc2ccccc2)cc(OC)c1OC	hERG protect 11
